Results from ChEMBL document CHEMBL4043307, “Toward β-Secretase-1 Inhibitors with Improved Isoform Selectivity” (J Med Chem, 2018).
Activity calls are given as the source filed them. No cut-off for these calls is given here.

Tests used:
[1] = Intrinsic clearance in rat hepatocytes assessed per million cells at 1 uM after 120 mins by LC-MS/MS method; format: ADME, cell-based, Hepatocyte; conditions: 2 h
[2] = system: Liver; assay: Intrinsic clearance in human liver microsomes at 1 uM after 30 mins by LC-MS/MS method; format: ADME, microsome; conditions: 0.5 h
[3] = molecular target: hERG (KCNH2) (Homo sapiens, UniProt Q12809); assay: Inhibition of human ERG at 11.1 uM relative to control
Sequence of hERG (KCNH2) (Q12809 whole entry, the tested form may be a part): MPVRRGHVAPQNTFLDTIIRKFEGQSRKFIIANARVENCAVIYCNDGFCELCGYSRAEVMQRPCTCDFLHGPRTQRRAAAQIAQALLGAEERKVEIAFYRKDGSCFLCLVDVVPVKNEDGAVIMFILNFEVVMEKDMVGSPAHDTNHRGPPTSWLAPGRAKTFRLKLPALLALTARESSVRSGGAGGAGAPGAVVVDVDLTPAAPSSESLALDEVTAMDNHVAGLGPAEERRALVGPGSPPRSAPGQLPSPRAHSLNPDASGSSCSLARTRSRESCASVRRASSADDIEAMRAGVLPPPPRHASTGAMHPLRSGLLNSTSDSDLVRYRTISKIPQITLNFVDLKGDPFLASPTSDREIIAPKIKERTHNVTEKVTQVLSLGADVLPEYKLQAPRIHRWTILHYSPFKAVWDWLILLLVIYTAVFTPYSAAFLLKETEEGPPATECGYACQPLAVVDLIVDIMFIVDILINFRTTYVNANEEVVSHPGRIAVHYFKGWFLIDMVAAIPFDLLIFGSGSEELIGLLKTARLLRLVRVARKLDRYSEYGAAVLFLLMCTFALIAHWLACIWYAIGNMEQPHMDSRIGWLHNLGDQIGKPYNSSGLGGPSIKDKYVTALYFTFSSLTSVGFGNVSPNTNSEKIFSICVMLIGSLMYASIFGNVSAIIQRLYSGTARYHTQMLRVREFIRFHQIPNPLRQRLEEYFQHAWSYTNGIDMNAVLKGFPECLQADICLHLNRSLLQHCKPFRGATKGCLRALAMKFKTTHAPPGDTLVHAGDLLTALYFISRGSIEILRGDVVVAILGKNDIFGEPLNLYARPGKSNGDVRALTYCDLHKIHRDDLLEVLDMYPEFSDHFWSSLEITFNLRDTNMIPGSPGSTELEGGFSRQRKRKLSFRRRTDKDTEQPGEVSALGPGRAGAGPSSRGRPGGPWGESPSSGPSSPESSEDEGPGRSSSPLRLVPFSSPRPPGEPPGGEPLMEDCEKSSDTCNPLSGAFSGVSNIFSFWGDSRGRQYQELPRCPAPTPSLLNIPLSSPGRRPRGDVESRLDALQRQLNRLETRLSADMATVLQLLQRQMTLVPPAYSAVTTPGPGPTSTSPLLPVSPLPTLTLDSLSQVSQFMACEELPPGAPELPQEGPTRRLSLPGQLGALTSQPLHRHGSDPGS

[4] = molecular target: T1, Beta-secretase 1 (Homo sapiens, UniProt P56817); assay: Inhibition of human BACE1 (1 to 460 residues) fused with Fc domain of IgG1 expressed in HEK293 cells preincubated for 10 mins followed by substrate addition measured after 17 mins by TR-FRET assay; format: cell-based
T1 sequence (P56817 whole entry, the tested form may be a part): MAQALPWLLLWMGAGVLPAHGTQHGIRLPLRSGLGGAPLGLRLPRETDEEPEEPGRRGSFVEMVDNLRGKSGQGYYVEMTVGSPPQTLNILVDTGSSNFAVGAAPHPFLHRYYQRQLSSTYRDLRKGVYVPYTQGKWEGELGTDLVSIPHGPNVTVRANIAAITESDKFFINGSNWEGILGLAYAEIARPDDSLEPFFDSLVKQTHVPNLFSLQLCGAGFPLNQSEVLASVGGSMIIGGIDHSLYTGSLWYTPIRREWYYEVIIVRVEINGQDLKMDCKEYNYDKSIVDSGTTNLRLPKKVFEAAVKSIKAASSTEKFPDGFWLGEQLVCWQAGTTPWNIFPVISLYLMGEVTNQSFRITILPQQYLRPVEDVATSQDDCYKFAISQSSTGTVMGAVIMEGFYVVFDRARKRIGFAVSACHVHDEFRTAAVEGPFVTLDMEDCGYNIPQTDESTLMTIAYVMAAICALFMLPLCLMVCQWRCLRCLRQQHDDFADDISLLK
Outline: (§1)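 Biochemical protease assays on the human BACE1 or BACE2 enzyme. Both assays use the same fluorescently labelled peptide substrate, designed to span the BACE cleavage site of APP.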

[5] = molecular target: T1, Beta-secretase 1; assay: Inhibition of BACE1 in human SH-SY5Y cells assessed as decrease in sAPP-beta release after 16 to 17 hrs; format: cell-based
[6] = system: Brain; assay: Fraction unbound in C57BL/6 mouse brain at 50 mg/kg, po after 3 hrs by LC-MS/MS analysis; format: ADME, organism-based; conditions: in vivo
[7] = system: Mus musculus; assay: Reduction of amyloid beta-42 levels in C57BL/6 mouse brain at 50 mg/kg, po after 3 hrs by immunoassay relative to vehicle-treated control; format: functional; set-up: scale not given: the % may be the effect or the level left
Outline: (§2)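 PK/PD study in C57BL/6 mice given 50 mg/kg orally. Brain Aβ40 and Aβ42 and plasma Aβ40 levels were followed over time alongside free brain and plasma exposure, and compared with vehicle-treated controls.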

[8] = molecular target: Voltage-gated inwardly rectifying potassium channel KCNH2 (Homo sapiens, UniProt Q12809); assay: Inhibition of human ERG
Sequence of Voltage-gated inwardly rectifying potassium channel KCNH2 (Q12809 whole entry): as the sequence (Q12809 whole entry, the tested form may be a part) above

[9] = molecular target: T2, Beta-secretase 2 (Homo sapiens, UniProt Q9Y5Z0); assay: Inhibition of BACE2 in human MNT1 cells assessed as increase in M-beta accumulation at 10 uM after 24 hrs by Western blot method; format: cell-based
T2 sequence (Q9Y5Z0 whole entry): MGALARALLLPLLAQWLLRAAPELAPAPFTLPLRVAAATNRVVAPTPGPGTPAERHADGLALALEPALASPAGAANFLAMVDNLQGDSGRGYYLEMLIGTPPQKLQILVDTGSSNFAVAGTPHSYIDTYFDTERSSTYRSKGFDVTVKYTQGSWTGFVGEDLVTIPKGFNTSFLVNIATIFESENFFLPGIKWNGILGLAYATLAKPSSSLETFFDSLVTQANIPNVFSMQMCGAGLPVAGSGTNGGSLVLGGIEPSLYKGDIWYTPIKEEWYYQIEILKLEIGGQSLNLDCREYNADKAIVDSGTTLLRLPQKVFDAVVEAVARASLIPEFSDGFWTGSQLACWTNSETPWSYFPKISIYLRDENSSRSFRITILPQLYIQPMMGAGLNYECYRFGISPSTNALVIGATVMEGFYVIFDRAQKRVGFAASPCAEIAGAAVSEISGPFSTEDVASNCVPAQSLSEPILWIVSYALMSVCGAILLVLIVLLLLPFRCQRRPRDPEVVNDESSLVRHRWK
Outline: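 Human melanocyte MNT1 cells incubated with a range of inhibitor concentrations or vehicle (0.1% DMSO). Cells then processed to detect parent PMEL (P1) and the proteolytically cleaved Mβ fragment. Mβ fragment accumulation serves as the read-out of BACE2 inhibition.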

[10] = system: Mus musculus; assay: Reduction of amyloid beta-40 levels in C57BL/6 mouse plasma at 50 mg/kg, po after 1.5 to 16 hrs by immunoassay; format: functional, organism-based; conditions: tested as the 2H-labelled form; outline: as §2
[11] = system: Mus musculus; assay: Reduction of amyloid beta-40 levels in C57BL/6 mouse brain at 50 mg/kg, po after 1.5 to 16 hrs by immunoassay relative to vehicle-treated control; format: functional, organism-based; conditions: tested as the 2H-labelled form; outline: as §2
[12] = system: Mus musculus; assay: Reduction of amyloid beta-42 levels in C57BL/6 mouse brain at 50 mg/kg, po after 1.5 to 16 hrs by immunoassay relative to vehicle-treated control; format: functional, organism-based; conditions: tested as the 2H-labelled form; outline: as §2
[13] = molecular target: Cathepsin D (Homo sapiens) (UniProt P07339); assay: Inhibition of human cathepsin D up to 100 uM using MOCAc-Gly-Lys-Pro-Ile-Leu-Phe-Phe-Arg-Leu-Lys(Dnp)-D-Arg-NH2 as substrate after 10 mins by spectrophotometric method; conditions: tested as the 2H-labelled form
Sequence of Cathepsin D (Homo sapiens) (P07339 65-162 limits assumed): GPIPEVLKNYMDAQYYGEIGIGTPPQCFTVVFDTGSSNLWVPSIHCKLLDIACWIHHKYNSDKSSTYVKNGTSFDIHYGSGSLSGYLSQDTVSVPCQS
Sequence of Cathepsin D (Homo sapiens) (P07339 169-412 limits assumed): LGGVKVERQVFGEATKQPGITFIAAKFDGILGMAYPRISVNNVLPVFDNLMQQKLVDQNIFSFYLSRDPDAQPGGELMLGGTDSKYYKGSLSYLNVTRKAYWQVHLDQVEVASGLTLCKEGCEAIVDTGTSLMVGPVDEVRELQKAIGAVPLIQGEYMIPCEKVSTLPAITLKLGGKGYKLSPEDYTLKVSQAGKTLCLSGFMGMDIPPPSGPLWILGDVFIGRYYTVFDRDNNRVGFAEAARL

[14] = species on record: Sus scrofa; assay: Inhibition of pig pepsin up to 100 uM using MOCAc-Ala-Pro-Ala-Lys-Phe-Phe-Arg-Leu-Lys(Dnp)-NH2 as substrate after 60 mins by spectrophotometric method; conditions: tested as the 2H-labelled form
[15] = molecular target: T3, Renin (Homo sapiens) (UniProt P00797); assay: Inhibition of full length recombinant human renin up to 100 uM using DABCYL-gamma-Abu-Ile-His-Pro-Phe-His-Leu-Val-Ile-His-Thr-EDANS as substrate after 60 mins by spectrophotometric method; conditions: tested as the 2H-labelled form
T3 sequence (whole entry): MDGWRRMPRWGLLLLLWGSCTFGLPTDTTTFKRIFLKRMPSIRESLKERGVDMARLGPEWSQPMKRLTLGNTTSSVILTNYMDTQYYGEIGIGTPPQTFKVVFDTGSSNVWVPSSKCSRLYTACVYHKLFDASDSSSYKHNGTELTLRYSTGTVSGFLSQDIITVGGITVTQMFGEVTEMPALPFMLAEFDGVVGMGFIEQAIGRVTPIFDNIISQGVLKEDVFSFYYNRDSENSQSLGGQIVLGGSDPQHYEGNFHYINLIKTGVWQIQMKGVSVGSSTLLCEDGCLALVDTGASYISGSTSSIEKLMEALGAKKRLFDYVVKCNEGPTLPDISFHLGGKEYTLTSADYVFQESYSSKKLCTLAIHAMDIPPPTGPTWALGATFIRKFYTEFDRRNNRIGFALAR

[16] = molecular target: Cathepsin S (Homo sapiens) (UniProt P25774); assay: Inhibition of full length recombinant human cathepsin S up to 100 uM using Z-Leu-Arg-AMC as substrate after 30 mins by spectrophotometric method; conditions: tested as the 2H-labelled form
Sequence of Cathepsin S (Homo sapiens) (P25774 115-331 limits assumed): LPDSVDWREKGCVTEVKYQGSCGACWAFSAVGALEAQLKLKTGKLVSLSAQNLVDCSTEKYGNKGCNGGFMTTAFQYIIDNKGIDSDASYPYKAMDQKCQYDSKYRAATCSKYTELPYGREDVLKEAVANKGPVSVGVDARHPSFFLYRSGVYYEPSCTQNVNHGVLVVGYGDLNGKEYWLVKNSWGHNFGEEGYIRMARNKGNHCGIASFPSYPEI

[17] = Unbound brain-to-plasma concentration ratio in CD rat at 5 mg/kg, po as cassette dose after 2 hrs by LC-MS/MS method; format: ADME, organism-based; conditions: brain and plasma, read-out: K(p,uu,brain)
[18] = Unbound brain-to-plasma concentration ratio in CD rat at 1 mg/kg, po as cassette dose after 2 hrs by LC-MS/MS method; format: ADME, organism-based; conditions: brain and plasma, read-out: K(p,uu,brain)
[19] = molecular target: T2, Beta-secretase 2; assay: Inhibition of human BACE2 (1 to 473 residues) using CEVNLDAEFK as substrate preincubated for 10 mins followed by substrate addition measured after 6.5 hrs by TR-FRET assay; outline: as §1
[20] = molecular target: T2, Beta-secretase 2; assay: Inhibition of BACE2 in human MNT1 cells assessed as increase in M-beta accumulation at 10 nM after 24 hrs by Western blot method; format: cell-based; conditions: 0.01 µM
Outline: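 Human melanocyte MNT1 cells incubated with a range of inhibitor concentrations or vehicle (0.1% DMSO), then processed to detect parent PMEL (P1) and the proteolytically cleaved Mβ fragment. Mβ accumulation serves as the read-out of BACE2 inhibition.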

[21] = Apparent permeability across MDCK cells expressing MDR1 after 2 hrs by LC-MS/MS method; format: ADME, cell-based, Canis lupus familiaris; conditions: dog

For `[2H]C1([2H])OC(N)=N[C@]12c1cc(-c3cncnc3)ccc1C[C@]21CC[C@@H](OC)[C@H](CC)C1`, the CLH [1] was 138 µL/min/10^6 cells, the CLH [2] was 149 µL/min/mg and the inhibition at 11.1 µM [3] was 15%.
With `[2H]C1([2H])OC(N)=N[C@]12c1cc(-c3cncnc3)ccc1C[C@]21CC[C@@H](OC)CC1` the Ki [4] was 0.134 µM and the IC50 [5] was 0.007 µM.
With `[2H]C1([2H])OC(N)=N[C@]12c1cc(-c3cncnc3)ccc1C[C@@]21CC[C@H](OC)[C@@H](C)C1` the “Drug uptake(free)” value [6] was 50 nM, the Activity [7] was 30% and the IC50 [8] was greater than 33 µM. The CLH [1] was 66 µL/min/10^6 cells, the CLH [2] was 47 µL/min/mg and the “inhibition (INH)” value [9] was “Active”.
With `CO[C@H]1CC[C@@]2(Cc3ccc(-c4cncnc4)cc3[C@@]23COC(N)=N3)C[C@@H]1C` the Activity [10] was “Active”, the Activity [11] was “inactive” and the Activity [12] was “inactive”. For the same molecule, the inhibition [13] was “inactive”, the inhibition [14] was “inactive” and the inhibition [15] was “inactive”. For the same molecule, the inhibition [16] was “inactive”.
`[2H]C1([2H])OC(N)=N[C@]12c1cc(-c3cc(C#N)cc(OC)c3)ccc1C[C@]21CC[C@@H](OC)CC1` gave a CLH [1] of 25.1 µL/min/10^6 cells, a CLH [2] of 15.7 µL/min/mg and a Kp uu at 2 h [17] of 0.27.
`[2H]C1([2H])OC(N)=N[C@]12c1cc(-c3cncnc3)ccc1C[C@@]21CC[C@H](OC)[C@@H](CC)C1` gave a CLH [1] of 158 µL/min/10^6 cells, a CLH [2] of 153 µL/min/mg and an inhibition at 11.1 µM [3] of 29%.
With `[2H]C1([2H])OC(N)=N[C@]12c1cc(-c3cncnc3)ccc1C[C@]21CC[C@@H](OC)[C@H](C)C1` the IC50 [8] was greater than 33 µM, the CLH [1] was 82 µL/min/10^6 cells and the CLH [2] was 52.4 µL/min/mg.
In the case of `COc1cc(C#N)cc(-c2ccc3c(c2)[C@@]2(COC(N)=N2)[C@]2(CC[C@H](OC)CC2)C3)c1`, the CLH [1] is reported as 23.9 µL/min/10^6 cells, the Kp uu at 2 h [18] is reported as 0.07 and the CLH [2] is reported as 13.9 µL/min/mg.
For `[2H]C1([2H])OC(N)=N[C@]12c1cc(-c3cccnc3)ccc1C[C@]21CC[C@@H](OC)CC1`, the Ki [4] was 0.43 µM and the IC50 [5] was 0.007 µM.
With `NC1=N[C@@](c2cccc(-c3cncnc3)c2)(c2ccnc(C(F)F)c2)c2cccc(F)c21` [AZD-3839] the IC50 [19] was 0.0009 µM and the “inhibition (INH)” value [20] was “Active”.
With `CO[C@H]1CC[C@]2(CC1)Cc1ccc(-c3cc(Cl)cc(C#N)c3)cc1[C@@]21COC(N)=N1` the CLH [1] was 11.6 µL/min/10^6 cells, the Kp uu at 2 h [18] was 0.21 and the CLH [2] was 11.1 µL/min/mg. The permeability [21] was “Impermeable”.
Molecule `[2H]C1([2H])OC(N)=N[C@]12c1cc(-c3cc(Cl)cc(C#N)c3)ccc1C[C@]21CC[C@@H](OC)CC1` has a CLH [1] of 8.7 µL/min/10^6 cells, a CLH [2] of 11.5 µL/min/mg and a Kp uu at 2 h [17] of 0.68.
In the case of `[2H]C1([2H])OC(N)=N[C@]12c1cc(-c3cncnc3)ccc1C[C@@]21C[C@@H](C)[C@H](OC)[C@@H](C)C1` (racemic), the CLH [1] is reported as 137 µL/min/10^6 cells and the CLH [2] is reported as 187 µL/min/mg.
